Data set [1] in a line: Potentiation of colistin-induced antibacterial activity against Francisella philomiragia ATCC 25015 assessed as reduction of colistin MIC at 50 uM after 48 hrs relative to control. It is filed as functional. In outline:
(§1)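 Inocula were 5 × 10^5 CFU/mL in CAMHB with 2% IsoVitaleX (F. philomiragia) or TSB-C (F. novicida). Adjuvant from a 100 mM DMSO stock was held at one fixed concentration; the control had no adjuvant. Antibiotic started at 2–2,048 µg/mL in twofold serial dilutions. Incubation was stationary at 37°C for 48 h. Antibiotic MIC was the lowest concentration with no growth, compared with and without adjuvant.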

The nature of data set [2]: Effect on growth of Francisella philomiragia ATCC 25015 after 48 hrs. In outline: (§2)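 Cultures grown 24 h were diluted to 5 × 10^5 CFU/mL in CAMHB with 2% IsoVitaleX (F. philomiragia) or TSB-C (F. novicida). Compound came from a 100 mM DMSO stock, starting at 200 µM, in twofold serial dilutions over 12 wells. Plates were incubated stationary at 37°C for 48 h. MIC was the lowest concentration with no bacterial growth.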

Data set [3] can be described thus: Potentiation of gentamicin-induced antibacterial activity against Francisella philomiragia ATCC 25015 assessed as MIC of gentamicin at 50 uM after 48 hrs (reference value: 0.5 ug/ml). It counts as functional. Particulars: ATCC 25015, 48 h. In outline:
as §1

Data set [4] in a line: Potentiation of streptomycin-induced antibacterial activity against Francisella philomiragia ATCC 25015 assessed as MIC of streptomycin at 50 uM after 48 hrs (reference value: 4 ug/ml). The conditions noted are these: ATCC 25015, 48 h. It is filed as functional. The procedure, abridged: as §1
Data set [5] in a line: Potentiation of colistin-induced antibacterial activity against Francisella philomiragia ATCC 25015 assessed as MIC of colistin at 50 uM after 48 hrs (reference value: 256 ug/ml). It is filed as functional. The conditions noted are these: ATCC 25015, 48 h. The procedure, abridged: as §1
Data set [6] can be described thus: Potentiation of azithromycin-induced antibacterial activity against Francisella philomiragia ATCC 25015 assessed as MIC of azithromycin at 50 uM after 48 hrs (reference value: 4 ug/ml). It is filed as functional. The conditions noted are these: ATCC 25015, 48 h. The procedure, abridged:
as §1

A short description of data set [7]: Potentiation of gentamicin-induced antibacterial activity against Francisella philomiragia ATCC 25015 assessed as reduction of gentamicin MIC at 50 uM after 48 hrs relative to control. It is filed as functional. In outline:
as §1

The nature of data set [8]: microbe, parasite or virus in culture. It is filed as functional, Francisella tularensis subsp. novicida U112. Particulars: Francisella tularensis, 48 h.
Data set [9] in a line: Potentiation of azithromycin-induced antibacterial activity against Francisella novicida U112 assessed as MIC of azithromycin at 50 uM after 48 hrs (reference value: 2 ug/ml). It counts as functional, Francisella tularensis subsp. novicida U112. The conditions noted are these: Francisella tularensis. In outline: as §1
Data set [10] can be described thus: Potentiation of gentamicin-induced antibacterial activity against Francisella novicida U112 assessed as MIC of gentamicin at 50 uM after 48 hrs (reference value: 1 ug/ml). It counts as functional, Francisella tularensis subsp. novicida U112. Particulars: Francisella tularensis. In outline:
as §1

The nature of data set [11]: microbe, parasite or virus in culture. It is filed as functional. Particulars: Francisella philomiragia, ATCC 25015, 48 h.
Data set [12] is described as follows: Effect on growth of Francisella novicida U112 after 48 hrs. The conditions noted are these: francisella tularensis subsp. novicida u112, 48 h. The procedure, abridged:
as §2

Data set [13] in a line: Potentiation of streptomycin-induced antibacterial activity against Francisella philomiragia ATCC 25015 assessed as reduction of streptomycin MIC at 50 uM after 48 hrs relative to control. It is filed as functional. The procedure, abridged:
as §1

Data set [14] can be described thus: Effect on growth of Francisella philomiragia ATCC 25015 at 50 uM after 16 hrs by time kill assay. The procedure, abridged:
(§3)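 F. philomiragia from 24 h CAMHB/2% IsoVitaleX cultures was inoculated to 5 × 10^5 CFU/mL, with compound or as an untreated control. Tubes were shaken at 37°C. Samples taken at 8, 12, 16, 20 and 24 h were serially diluted and plated on cysteine heart agar with 5% rabbit blood. Plates were incubated at 37°C for 24–36 h, and CFU were counted.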

Data set [15] in a line: Potentiation of colistin-induced antibacterial activity against Francisella novicida U112 assessed as reduction of colistin MIC at 100 uM after 48 hrs. It counts as functional, Francisella tularensis subsp. novicida U112. In outline:
as §1

The nature of data set [16]: Potentiation of colistin-induced antibacterial activity against Francisella novicida U112 assessed as reduction of colistin MIC at 50 uM after 48 hrs relative to control. It is filed as functional, Francisella tularensis subsp. novicida U112. The procedure, abridged:
as §1

A short description of data set [17]: Effect on growth of Francisella philomiragia ATCC 25015 assessed as growth delay at 50 uM after 8 to 12 hrs by time kill assay. The procedure, abridged: as §3
Data set [18] concerns Francisella tularensis subsp. novicida U112. Put plainly: Potentiation of azithromycin-induced antibacterial activity against Francisella novicida U112 assessed as reduction of azithromycin MIC at 50 uM after 48 hrs relative to control. It is filed as functional. The procedure, abridged:
as §1

The nature of data set [19]: Potentiation of azithromycin-induced antibacterial activity against Francisella philomiragia ATCC 25015 assessed as reduction of azithromycin MIC at 50 uM after 48 hrs relative to control. It counts as functional. The procedure, abridged:
as §1

Data set [20] is described as follows: Potentiation of FR900098-induced antibacterial activity against Francisella philomiragia ATCC 25015 assessed as reduction of FR900098 MIC at 50 uM after 48 hrs relative to control. It counts as functional. In outline:
as §1

In brackets after ≈: the same amount, converted by molar mass. Activity calls are given as the source filed them. The rule behind the calls is not given here. Bounds are passed on as bounds.

As to `CCCCc1ccc(C(=O)NCCCc2c[nH]c3ccccc23)cc1`, the “fold change (FC)” value in data set [1] was 4. The MIC in [2] is > 200 µM; in data set [3] it was 0.25 µg/mL; in data set [4], 4 µg/mL; in data set [5] it was 64 µg/mL; in data set [6], 2 µg/mL.

Regarding `Cc1cc2nc(N)[nH]c2cc1C`, the “fold change (FC)” value in data set [7] and in [13] was 4 each time. Further, the MIC is 1020 µg/mL (≈ 6.35 mM) in [8]; 2 µg/mL in data set [9]; > 200 µM in data set [2]; 0.125 µg/mL in [3]; 1 µg/mL in [4]; 1 µg/mL in [10]. Further, the MIC is 1020 µg/mL (≈ 6.35 mM) in data set [11], 32 µg/mL in data set [5], > 200 µg/mL in data set [12] and 4 µg/mL in data set [6].

For `CCCCc1ccc(C(=O)NCCc2c[nH]c3ccccc23)cc1`, the MIC in [8] is 512 µg/mL (≈ 1.6 mM); in data set [9], 1 µg/mL; in [2], > 200 µM; in data set [3], 0.25 µg/mL; in data set [4], 4 µg/mL; in data set [10], 4 µg/mL. Further, the MIC in data set [11] was 1020 µg/mL (≈ 3.2 mM); in data set [5], 8 µg/mL; in [12], > 200 µg/mL; in data set [6], 0.5 µg/mL. Further, the Activity result in data set [14] is “Non-toxic”; in data set [17], “Toxic”. In addition, the “fold change (FC)” value in data set [15] came out at 16; in data set [16], 2.

Take `CCSC(=O)N1CCc2ccccc21`: the MIC in data set [8] was 1020 µg/mL (≈ 4.94 mM); in [9], 0.125 µg/mL; in data set [2], > 200 µM; in [3] it was 0.5 µg/mL; in data set [4], 4 µg/mL; in [10], 4 µg/mL. Besides, the MIC in [11] is 1020 µg/mL (≈ 4.94 mM); in [5], 256 µg/mL; in data set [12], > 200 µg/mL; in data set [6], 0.5 µg/mL. The outcome in data set [18] was Active. In addition, in data set [19], the “fold change (FC)” value was determined as 8.

Take `CCCCCc1ccc(C2=NCCO2)cc1`: the MIC is 200 µM (≈ 43.5 µg/mL) in [2]; 1 µg/mL in [3]; 8 µg/mL in [4]; < 64 µg/mL in data set [11]; 512 µg/mL in data set [5]; 2 µg/mL in [6]. Further, in [20], the “fold change (FC)” value is reported as 16.
